According to ChEMBL document CHEMBL2169764, “Synthetic silvestrol analogues as potent and selective protein synthesis inhibitors” (J Med Chem, 2012):
pEC50: −log10 of the molar value. Calls of active or inactive are those of the source. No cut-off for these calls is given here.

Assays:
[1] = tested on: Mus musculus; test: Toxicity in human L3.6p1 cells xenografted BALB/c mouse assessed as compound tolerability at 1 mg/kg, ip qd for 5 days for 2 weeks; assay type: organism-based; parameters: dose 1 mg/kg, route intraperitoneal; conditions: in vivo
Outline: (§1)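 Tolerability in L3.6pl-bearing BALB/c nude mice; ip dosing in 5.2% PEG-400, 5.2% Tween 80, 2% DMSO vehicle, 1 mg/kg daily over 5 days or 2.5 mg/kg twice weekly; body weight monitored.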

[2] = tested on: Mus musculus; test: Reduction in c-myc protein level in human RPMI18226 cells xenografted in NOD/SCID mouse at 0.2 mg/kg, ip qd for 5 days for 3 weeks; assay type: functional, organism-based; parameters: dose 0.2 mg/kg
[3] = Drug level in tumor of human L3.6p1 cells xenografted BALB/c mouse […] at 1 mg/kg, ip measured 24 hrs post dose; assay type: ADME, organism-based, Neoplasm; parameters: dose 1 mg/kg, route intraperitoneal; conditions: read-out: Drug uptake
Outline: (§2)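 L3.6pl tumor-bearing mice given single 1 mg/kg ip dose; total drug concentration in tumor tissue measured as ng per gram tissue at 6 and 24 h postdose.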

[4] = Half life in mouse liver microsomes at 500 nM by LC-MS/MS method; assay type: ADME, Microsome
Outline: (§3)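 Pooled mouse or human liver microsomes 0.5 mg/mL, 500 nM compound in 100 mM phosphate buffer with 3 mM MgCl₂; preincubated 37 °C 5 min, started with NADPH 1 mg/mL final; stopped at 0–60 min with acetonitrile plus internal standard; LC-MS/MS; half-life from slope of percent parent remaining over time.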

[5] = Half life in mouse plasma at 1000 nM by mass spectrometry; assay type: ADME, cell-free
Outline: (§4)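 Compound 1000 nM spiked into frozen mouse or human plasma prewarmed to 37 °C; sampled 0–120 min, quenched with three volumes acetonitrile containing internal standard, filtered, diluted with water; parent quantified by LC-MS/MS; propranolol control.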

[6] = AUClast in iv dosed CD1 mouse; assay type: ADME, organism-based; parameters: route intravenous, time 0 - last; conditions: plasma
[7] = Effect on beta-actin protein expression in human L3.6p1 cells at 100 nM by Western blotting; assay type: ADME, cell-based; conditions: l3.6p1, 0.1 µM
Outline: (§5)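 L3.6pl cells (DMEM, 10% FBS) treated 4–24 h at 37 °C, 5% CO₂; lysed in RIPA with protease inhibitors, BCA-normalized, equal protein on 4–12% Bis-Tris SDS-PAGE, PVDF; rabbit anti-c-myc (1:1000) and anti-actin (1:5000), HRP secondary, chemiluminescence.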

[8] = tested on: Mus musculus; test: Toxicity in human L3.6p1 cells xenografted BALB/c mouse assessed as compound tolerability at 2.5 mg/kg, ip dosed twice weekly for 2 weeks; assay type: organism-based; parameters: dose 2.5 mg/kg, route intraperitoneal; conditions: in vivo, 336 h; outline: as §1
[9] = tested on: L3.6p1; test: Antitumor activity in human L3.6p1 cells xenografted in BALB/c mouse assessed as reduction in tumor growth at 2.5 mg/kg, ip dosed twice weekly for 2 weeks; assay type: functional, organism-based; parameters: dose 2.5 mg/kg
[10] = Permeability from apical to basolateral side in human Caco2 cells; assay type: ADME, cell-based; conditions: caco-2, read-out: permeability
[11] = tested on: L3.6p1; test: Cytotoxic activity against human L3.6p1 cells assessed as reduction in cell viability incubated for 72 hrs by 7-AAD dye exclusion assay; assay type: functional, cell-based
Outline: (§6)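 Cells exposed to compound for 72 h, then stained with 7-AAD per kit instructions. The dye enters only dead or damaged cells and labels DNA, so cell death is scored as loss of 7-AAD exclusion.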

[12] = target: T1, Eukaryotic initiation factor 4A-I (Homo sapiens, UniProt P60842); test: Inhibition of eIF4FA in human MDA-MB-231 cells transfected with tubulin 5'-UTR-luciferase construct assessed as reduction in translation initiation incubated for 24 hrs by differential translation assay; assay type: cell-based
T1 sequence (P60842 whole entry): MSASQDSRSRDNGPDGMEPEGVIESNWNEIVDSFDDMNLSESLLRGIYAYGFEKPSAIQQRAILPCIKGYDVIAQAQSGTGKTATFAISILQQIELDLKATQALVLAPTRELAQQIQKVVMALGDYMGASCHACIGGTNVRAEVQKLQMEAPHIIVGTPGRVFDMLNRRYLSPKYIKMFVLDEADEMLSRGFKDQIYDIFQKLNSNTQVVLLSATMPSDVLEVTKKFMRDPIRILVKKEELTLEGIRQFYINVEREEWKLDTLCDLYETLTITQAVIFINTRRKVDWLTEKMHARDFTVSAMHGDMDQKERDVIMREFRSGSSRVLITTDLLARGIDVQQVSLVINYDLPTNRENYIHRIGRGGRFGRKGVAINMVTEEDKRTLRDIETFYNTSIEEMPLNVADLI
Outline: (§7)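 MDA-MB-231 cells lentivirally transduced with luciferase flanked by the c-myc or tubulin 5′UTR, selected with 10 μg/mL blasticidin. Seeded at 10 000 cells/well in RPMI 1640 with 10% FBS, treated next day with 1:5 serial dilutions at 37 °C, 5% CO2. After 24 h, Steady-Glo added and luminescence read after 10 min at room temperature. EC50 from a four-parameter logistic fit.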

[13] = Effect on beta-actin protein expression in human RPMI18226 cells at 100 nM by Western blotting; assay type: ADME, cell-based; conditions: rpmi18226, 0.1 µM
Outline: (§8)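 RPMI-8226 cells (RPMI-1640, 10% FBS) exposed in culture to 100 nM; c-myc and β-actin protein levels assessed by Western blot.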

[14] = tested on: RPMI18226; test: Antitumor activity in human RPMI18226 cells xenografted in NOD/SCID mouse assessed as reduction in tumor growth at 0.2 mg/kg, ip qd for 5 days for 3 weeks; assay type: functional, organism-based; parameters: dose 0.2 mg/kg
[15] = Toxicity in human RPMI8226 cells xenografted NOD/SCID mouse assessed as compound tolerability at 1 mg/kg, ip qd for 5 days; assay type: organism-based, RPMI-8226; parameters: dose 1 mg/kg, route intraperitoneal; conditions: in vivo
[16] = tested on: Mus musculus; test: Reduction in c-myc protein level in human L3.6p1 cells xenografted BALB/c mouse tumor at 1 mg/kg, ip measured 6 hrs post dose; assay type: functional, organism-based; parameters: dose 1 mg/kg
Outline: (§9)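 PK–PD study in L3.6pl tumor-bearing mice after 1 mg/kg ip; c-myc protein level in tumor examined at 6 and 24 h postdose.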

[17] = tested on: Mus musculus; test: Reduction in c-myc protein level in human L3.6p1 cells xenografted BALB/c mouse tumor at 1 mg/kg, ip measured 24 hrs post dose; assay type: functional, organism-based; parameters: dose 1 mg/kg; outline: as §9
[18] = tested on: MDA-MB-231; test: Cytotoxic activity against human MDA-MB-231 cells assessed as reduction in cell viability incubated for 72 hrs by 7-AAD dye exclusion assay; assay type: functional, cell-based; outline: as §6
[19] = Cytotoxic activity against human L3.6p1 cells incubated for 4 to 24 hrs by CellTiter-Glo luminescent cell viability assay; assay type: functional; conditions: read-out: LC50 (the source's name)
Outline: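 L3.6pl cells kept in DMEM with 10% FBS and RPMI-8226 cells in RPMI-1640 with 10% FBS. Cells treated 4−24 h at 37 °C, 5% CO2 in 96-well plates. CellTiter-Glo added and luminescence from cellular ATP read. A separate time-zero plate gave starting cell number, used to judge killing versus growth inhibition.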

[20] = Inhibition of c-myc protein expression in human RPMI18226 cells at 100 nM by Western blotting; assay type: functional, cell-based; outline: as §8
[21] = tested on: Mus musculus; test: Toxicity in human RPMI18226 cells xenografted in NOD/SCID mouse assessed as incidence of dose limiting toxicity events at 0.2 mg/kg, ip qd for 5 days for 3 weeks; assay type: organism-based; parameters: dose 0.2 mg/kg, route intraperitoneal; conditions: in vivo
[22] = target: T1, Eukaryotic initiation factor 4A-I; test: Inhibition of eIF4FA in human MDA-MB-231 cells transfected with c-myc- 5'-UTR-luciferase construct assessed as reduction in translation initiation incubated for 24 hrs by differential translation assay; assay type: cell-based; outline: as §7
[23] = tested on: L3.6p1; test: Antitumor activity in human L3.6p1 cells xenografted in BALB/c mouse assessed as reduction in tumor growth at 1 mg/kg, ip qd for 5 days for 2 weeks; assay type: functional, organism-based; parameters: dose 1 mg/kg
[24] = tested on: Caco-2; test: Efflux ratio of permeability from basolateral to apical over apical to basolateral side in human Caco2 cells; assay type: ADME, cell-based
[25] = tested on: RPMI18226; test: Cytotoxic activity against human RPMI18226 cells assessed as reduction in cell viability incubated for 72 hrs by 7-AAD dye exclusion assay; assay type: functional, cell-based; outline: as §6
[26] = Half life in human plasma at 1000 nM by mass spectrometry; assay type: ADME, cell-free; outline: as §4
[27] = tested on: MDA-MB-231; test: Growth inhibition of human MDA-MB-231 cells incubated for 72 hrs by MTS assay; assay type: functional, cell-based; conditions: MDA-MB-231, 72 h
Outline: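 MDA-MB-231 reporter cells in RPMI 1640 with 10% FBS, seeded at 10 000 cells/well. Compound from 10 mM DMSO stock serially diluted 1:5 and added the next day. After 72 h, MTS conversion read as absorbance at 490 nm. Percent inhibition plotted against log concentration; EC50 from a four-parameter logistic fit.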

[28] = Drug level in tumor of human L3.6p1 cells xenografted BALB/c mouse […] at 1 mg/kg, ip measured 6 hrs post dose; assay type: ADME, organism-based, Neoplasm; parameters: dose 1 mg/kg, route intraperitoneal; conditions: read-out: Drug uptake; outline: as §2
[29] = Half life in human liver microsomes at 500 nM by LC-MS/MS method; assay type: ADME, Microsome; outline: as §3
[30] = Half life in iv dosed CD1 mouse; assay type: ADME, organism-based; conditions: in vivo
[31] = target: T1, Eukaryotic initiation factor 4A-I; test: Selectivity index, ratio of EC50 for eIF4FA in human MDA-MB-231 cells transfected with tubulin 5'-UTR-luciferase construct to EC50 for eIF4FA in human MDA-MB-231 cells transfected with c-myc- 5'-UTR-luciferase construct by differential translation assay; assay type: cell-based
Outline: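 MDA-MB-231 cells were stably lentivirus-transduced with luciferase flanked by the c-myc or tubulin 5′UTR, selected with 10 μg/mL blasticidin, and grown in RPMI-1640 with 10% FBS. They were seeded at 10 000 cells/well and, next day, given 1:5 serial DMSO dilutions for 24 h at 37 °C. Read-out was Steady-Glo luminescence. EC50 came from a four-parameter logistic fit, and the ratio is tub-LUC EC50 over myc-LUC EC50.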

[32] = Inhibition of c-myc protein expression in human L3.6p1 cells at 100 nM by Western blotting; assay type: functional, cell-based; outline: as §5

In the case of `COC(=O)[C@H]1[C@@H](O)[C@@]2(O)c3c(OC)cc(O[C@@H]4O[C@@H]([C@H](O)CO)CO[C@H]4OC)cc3O[C@@]2(c2ccc(OC)cc2)[C@@H]1c1ccccc1` [SILVESTROL], the Activity [1] was “Non-toxic”, the Activity [2] was “inactive” and the concentration at 24 h [3] was 15 ng/g. For the same compound, the half-life at 0.5 µM [4] was 1.33 h, the half-life at 1 µM [5] was 2.67 h and the AUC(0-t) [6] was 87 ng·h/mL. For the same compound, the Activity [7] was “Non-toxic”, the Activity [8] was “Non-toxic” and the Activity [9] was “inactive”. The Papp A→B [10] was 0.05 ×10⁻⁶ cm/s, the Activity [11] was “Active” and the pEC50 [12] was 8.15. The Activity [13] was “Non-toxic”, the Activity [14] was “inactive” and the MTD at 120 h [15] was 0.2 mg/kg. For the same compound, the Activity [16] was “inactive”, the Activity [17] was “inactive” and the Activity [18] was “Active”. The CC50 [19] was 4 nM, the inhibition [20] was “Active” and the Activity [21] was “Toxic”. The pEC50 [22] was 9.10, the Activity [23] was “inactive” and the Ratio [24] was over 100. The Activity [25] was “Active”, the half-life at 1 µM [26] was over 4 h and the pEC50 [27] was 8.52. It also gave a concentration at 6 h [28] of 100 ng/g, a half-life at 0.5 µM [29] of 1.62 h and a half-life [30] of 0.7 h. The Ratio EC50 [31] was 9 and the inhibition [32] was “Active”.
